Source: ChEMBL document CHEMBL3414553, “Novel imidazo[2,1-b]-1,3,4-thiadiazoles as promising antifungal agents against clinical isolate of Cryptococcus neoformans” (2015)
Converted amounts (≈) assume the structure as drawn.

What was measured:
Type in all cases: functional
Candida albicans [1] = assay: Antifungal activity against Candida albicans ATCC 90028 after 24 hrs by two-fold broth microdilution method; conditions: ATCC 90028, 24 h
In short: (§1)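 Strains subcultured one day before testing; colonies suspended in sterile water and adjusted to 0.5 McFarland (1.5 × 10^8 cfu/ml). Two-fold dilutions in MHB (medium pH 7.4 ± 0.1), final 200 to 0.39 µg/ml. Incubated 37 ± 1 °C for 24 h, then resazurin (0.4 mg/ml) added for a further 5 h. MIC read by colour: blue = no growth, pink = growth.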

Candida albicans [2] = assay: Antifungal activity against Candida albicans clinical isolate after 24 hrs by two-fold broth microdilution method; in short: as §1
Cryptococcus neoformans [3] = assay: Antifungal activity against […] ATCC 66031 after 24 hrs by two-fold broth microdilution method; conditions: ATCC 66031, 24 h; in short: as §1
Cryptococcus neoformans [4] = assay: Antifungal activity against […] clinical isolate after 24 hrs by two-fold broth microdilution method; in short: as §1
Aspergillus niger = assay: Antifungal activity against Aspergillus niger ATCC 16404 after 24 hrs by two-fold broth microdilution method; conditions: ATCC 16404, 24 h; in short: as §1
Staphylococcus aureus = assay: Antibacterial activity against Staphylococcus aureus ATCC 25923 after 24 hrs by two-fold broth microdilution method; conditions: ATCC 25923, 24 h; in short: as §1
Bacillus subtilis = assay: Antibacterial activity against Bacillus subtilis ATCC 6051 after 24 hrs by two-fold broth microdilution method; conditions: ATCC 6051, 24 h; in short: as §1
Escherichia coli = assay: Antibacterial activity against Escherichia coli ATCC 35218 after 24 hrs by two-fold broth microdilution method; conditions: ATCC 35218, 24 h; in short: as §1
Pseudomonas aeruginosa = assay: Antibacterial activity against Pseudomonas aeruginosa ATCC 27853 after 24 hrs by two-fold broth microdilution method; conditions: ATCC 27853, 24 h; in short: as §1
[5] = test system: Mycobacterium tuberculosis; assay: Antimicrobial activity against Mycobacterium tuberculosis H37Rv
In short: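 M. tuberculosis H37Rv grown 5 d in 7H9-Tw-OADC with 10-point two-fold serial dilutions from DMSO (final DMSO 2%). Top concentration 200 µM, or 50-fold below the stock for poorly soluble compounds. Controls: medium/DMSO background, 100 µM rifampicin for zero growth, DMSO for maximum growth, plus a rifampicin dose-response. Growth read by OD590 and fluorescence (Ex 560/Em 590).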

MCF7 = assay: Cytotoxicity against human MCF7 cells
MDA-MB-231 = assay: Cytotoxicity against human MDA-MB-231 cells
MDA-MB-468 = assay: Cytotoxicity against human MDA-MB-468 cells

Row | SMILES | MIC (Candida albicans [1]) [µg/mL] | MIC (Candida albicans [2]) [µg/mL] | MIC (Cryptococcus neoformans [3]) [µg/mL] | MIC (Cryptococcus neoformans [4]) [µg/mL] | MIC (Aspergillus niger) [µg/mL] | MIC (Staphylococcus aureus) [µg/mL] | MIC (Bacillus subtilis) [µg/mL] | MIC (Escherichia coli) [µg/mL] | MIC (Pseudomonas aeruginosa) [µg/mL] | MIC [5] [µg/mL] | GI50 (MCF7) [µM] | GI50 (MDA-MB-231) [µM] | GI50 (MDA-MB-468) [µM]
1 | Brc1ccc(-c2nc3sc(-c4ccc(I)cc4)nn3c2/C=N/C2CCCCC2)cc1 | 25 (≈ 42.3 µM) | 50 (≈ 84.6 µM) | 100 (≈ 169 µM) | > 200 | 100 (≈ 169 µM) | 200 (≈ 338 µM) | 200 (≈ 338 µM) | 200 (≈ 338 µM) | 50 (≈ 84.6 µM) |  |  |  | 
2 | O=C(/C=C/c1c(-c2ccc(Br)cc2)nc2sc(-c3ccccc3Br)nn12)c1ccccc1 | 200 (≈ 354 µM) | > 200 | 1.56 (≈ 2.76 µM) | 6.25 (≈ 11.1 µM) | > 200 | 200 (≈ 354 µM) | > 200 | > 200 | > 200 |  |  |  | 
3 | Clc1ccccc1-c1nn2c(/C=N/C3CC3)c(-c3ccc(Br)cc3)nc2s1 | 25 (≈ 54.6 µM) | 50 (≈ 109 µM) | 100 (≈ 218 µM) | > 200 | 100 (≈ 218 µM) | 200 (≈ 437 µM) | 200 (≈ 437 µM) | 200 (≈ 437 µM) | 50 (≈ 109 µM) |  |  |  | 
4 | O=C(NN=C1CCCCC1)c1ccncc1 |  |  |  |  |  |  |  |  |  | 30 (≈ 138 µM) |  |  | 
5 | Cc1ccc(C(=O)/C=C/c2c(-c3ccc(Br)cc3)nc3sc(-c4ccc(Cl)cc4)nn23)cc1 | 50 (≈ 93.5 µM) | > 200 | 3.12 (≈ 5.84 µM) | 6.25 (≈ 11.7 µM) | > 200 | > 200 | > 200 | > 200 | > 200 |  |  |  | 
6 | O=C(/C=C/c1c(-c2ccc(Br)cc2)nc2sc(-c3ccccc3Cl)nn12)c1cccs1 | 50 (≈ 94.9 µM) | > 200 | 200 (≈ 380 µM) | 200 (≈ 380 µM) | > 200 | > 200 | > 200 | > 200 | > 200 |  |  |  | 
7 | O=C(/C=C/c1c(-c2ccc(Br)cc2)nc2sc(-c3ccccc3Br)nn12)c1cccs1 | > 200 | > 200 | 3.12 (≈ 5.47 µM) | 12.5 (≈ 21.9 µM) | > 200 | > 200 | > 200 | > 200 | > 200 |  |  |  | 
8 | O=C(/C=C/c1c(-c2ccc(Br)cc2)nc2sc(-c3ccccc3)nn12)c1ccccc1 | > 200 | > 200 | 25 (≈ 51.4 µM) | 200 (≈ 411 µM) | > 200 | > 200 | > 200 | > 200 | > 200 |  |  |  | 
9 | COc1ccc(C(=O)/C=C2\C(=O)Nc3ccc(Cl)cc32)cc1OC |  |  |  |  |  |  |  |  |  |  | 3.95 | 8.54 | 4.76
10 | O=C(/C=C/c1c(-c2ccc(Br)cc2)nc2sc(-c3ccc(Cl)cc3)nn12)c1cccs1 | 25 (≈ 47.5 µM) | > 200 | 12.5 (≈ 23.7 µM) | 12.5 (≈ 23.7 µM) | > 200 | > 200 | > 200 | > 200 | > 200 |  |  |  | 
11 | Clc1ccc(-c2nn3c(/C=N/C4CC4)c(-c4ccc(Br)cc4)nc3s2)cc1 | 25 (≈ 54.6 µM) | 50 (≈ 109 µM) | 100 (≈ 218 µM) | 200 (≈ 437 µM) | 100 (≈ 218 µM) | 200 (≈ 437 µM) | 200 (≈ 437 µM) | 200 (≈ 437 µM) | 50 (≈ 109 µM) |  |  |  | 
12 | O=C(/C=C/c1c(-c2ccc(Br)cc2)nc2sc(-c3ccccc3Cl)nn12)c1ccccc1 | > 200 | > 200 | 12.5 (≈ 24 µM) | 12.5 (≈ 24 µM) | > 200 | > 200 | > 200 | 100 (≈ 192 µM) | > 200 |  |  |  | 
13 | Cc1ccc(C(=O)/C=C/c2c(-c3ccc(Br)cc3)nc3sc(-c4ccccc4)nn23)cc1 | 25 (≈ 50 µM) | > 200 | 25 (≈ 50 µM) | 100 (≈ 200 µM) | > 200 | > 200 | > 200 | > 200 | > 200 |  |  |  | 
14 | Brc1ccc(-c2nc3sc(-c4ccccc4Br)nn3c2/C=N/C2CCCCC2)cc1 | 50 (≈ 91.9 µM) | 50 (≈ 91.9 µM) | 100 (≈ 184 µM) | 200 (≈ 367 µM) | 50 (≈ 91.9 µM) | 200 (≈ 367 µM) | 200 (≈ 367 µM) | 200 (≈ 367 µM) | 50 (≈ 91.9 µM) |  |  |  | 
15 | Brc1ccc(-c2nc3sc(-c4ccccc4Br)nn3c2/C=N/C2CC2)cc1 | 25 (≈ 49.8 µM) | 50 (≈ 99.6 µM) | 100 (≈ 199 µM) | 200 (≈ 398 µM) | 100 (≈ 199 µM) | 200 (≈ 398 µM) | 200 (≈ 398 µM) | 200 (≈ 398 µM) | 50 (≈ 99.6 µM) |  |  |  | 
